Laboratory results taken from PMC4755333 (Journal of medicinal chemistry, 2011).
Where two headings read alike, the source gives them in different places.

Legend:
[1] = system: B16-F1; assay: SRB cytotoxicity assay, B16-F1 mouse melanoma cells; format: cell-based; conditions: read-out: IC50 ± SEM, B16-F1, 96 h treatment
[2] = system: A375; assay: SRB cytotoxicity assay, A375 melanoma cells; format: cell-based, human; conditions: read-out: IC50 ± SEM, A375, 96 h treatment
[3] = system: WM-164; assay: SRB cytotoxicity assay, WM-164 melanoma cells; format: cell-based, human; conditions: read-out: IC50 ± SEM, WM-164, 96 h treatment
[4] = system: DU 145; assay: SRB cytotoxicity assay, DU 145 prostate cancer cells; format: cell-based, human; conditions: read-out: IC50 ± SEM, DU 145
[5] = system: PC-3; assay: SRB cytotoxicity assay, PC-3 prostate cancer cells; format: cell-based, human; conditions: read-out: IC50 ± SEM, PC-3
[6] = system: LNCaP; assay: SRB cytotoxicity assay, LNCaP prostate cancer cells; format: cell-based, human; conditions: read-out: IC50 ± SEM, LNCaP
[7] = system: PPC-1; assay: SRB cytotoxicity assay, PPC-1 prostate cancer cells; format: cell-based, human; conditions: read-out: IC50 ± SEM, PPC-1
[8] = Aqueous solubility, Multiscreen solubility filter plate with LC-MS/MS; format: physicochemical; conditions: for solubility compared with compound 1: Figure 3
[9] = system: cancer cell lines; format: cell-based; conditions: for IC50: read-out: activity/potency range across cancer cell lines; for antiproliferative activity: text summary of Tables 1–3; for activity relative to 47: IC50 values of Table 4
[10] = system: Bovine brain tubulin; assay: In vitro tubulin polymerization assay; format: biochemical; conditions: 5 µM compound, 20 min incubation
How it was run: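 Bovine brain tubulin (0.4 mg, >97% pure) combined with test compound in general tubulin buffer (80 mM PIPES, 2.0 mM MgCl₂, 0.5 mM EGTA, 1 mM GTP, pH 6.9) at 37 °C. Polymerization tracked as A340 read every 1 min over 20 min. Inhibition expressed against vehicle.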

[11] = Rat pharmacokinetic study; format: in vivo, Sprague–Dawley rats; conditions: 10 mg/kg

Molecule: 3-(3,4,5-Trimethoxyphenylsulfonyl)biphenyl [Compound 24]
- IC50 [1]: > 10 µM
- IC50 [2]: > 10 µM
- IC50 [3]: > 10 µM
- IC50 ([4]; SRB assay, 96 h treatment): > 10 µM
- IC50 ([5]; SRB assay, 96 h treatment): > 10 µM
- IC50 ([6]; SRB assay, 96 h treatment): > 10 µM
- IC50 ([7]; SRB assay, 96 h treatment): > 10 µM

Molecule: COc1cc(/C(=N\N)c2csc(-c3ccccc3)n2)cc(OC)c1OC [Compound 14b, (E)-4-(Hydrazono(3,4,5-trimethoxyphenyl)methyl)-2-phenylthiazole]
- IC50 ([4]; Homo sapiens, DU-145, 96 h): 1.21 µM

Molecule: COc1cc(C(=O)c2csc(-c3ccc(CN)cc3)n2)cc(OC)c1OC.Cl [Compound 39, (2-(4-(Aminomethyl)phenyl)thiazol-4-yl)(3,4,5-trimethoxyphenyl)-methanone Hydrochloride]
- increase in solubility compared with compound 1 ([8]; PBS, HCl salt): over 35 fold
- solubility at […] ([8]; phosphate buffered saline (PBS) buffer, pH 7.4): ≥ 35 µg/mL

Molecule: COc1cc(/C(=N\C#N)c2csc(-c3ccccc3)n2)cc(OC)c1OC [Compound 16, N-((2-Phenylthiazol-4-yl)(3,4,5-trimethoxyphenyl)methylene)cyanamide]
- IC50 [9]: 0.02 to 0.06 µM

Molecule: COc1cc(C(=O)c2coc(-c3ccccc3)n2)cc(OC)c1OC [Compound 6, (2R)-(2-Phenyl-oxazol-4-yl)-(3,4,5-trimethoxy-phenyl)-methanone]
- antiproliferative activity [9]: hundreds of nanomolar range

Molecule: CO/N=C(\c1cc(OC)c(OC)c(OC)c1)c1csc(-c2ccccc2)n1 [Compound 13d, (E)-(2-Phenylthiazol-4-yl)(3,4,5-trimethoxyphenyl)methanone O-Methyl Oxime]
- IC50 ([5]; Homo sapiens, PC-3, 96 h): > 10 µM
- IC50 ([6]; Homo sapiens, LNCaP, 96 h): > 10 µM

Molecule: COc1cc(C(=O)c2csc(-c3ccc(CN(C)C)cc3)n2)cc(OC)c1OC.Cl [Compound 42, (2-(4-((Dimethylamino)methyl)phenyl)thiazol-4-yl)(3,4,5-trimeth-oxyphenyl)methanone Hydrochloride]
- antiproliferative activity [9]: abrogated activity

Molecule: CO/N=C(/c1cc(OC)c(OC)c(OC)c1)c1csc(-c2ccccc2)n1 [Compound 13c, (Z)-(2-Phenylthiazol-4-yl)(3,4,5-trimethoxyphenyl)methanone O-Methyl Oxime]
- IC50 ([7]; Homo sapiens, PPC-1, 96 h): > 10 µM

Molecule: COc1cc(C(=O)c2csc(Nc3ccc(F)cc3)n2)cc(OC)c1OC [Compound 45c, (2-(p-Fluorophenylamino)thiazol-4-yl)(3,4,5-trimethoxyphenyl)-methanone]
- solubility compared with compound 1 ([8]; PBS): improved solubility
- IC50 [9]: 0.035 to 0.065 µM

Molecule: COc1cc(C(=O)C2COC(c3ccccc3)=N2)cc(OC)c1OC (stereo in doubt) [Compound 5, (2R)-(2-Phenyl-4,5-dihydro-oxazol-4-yl)-(3,4,5-trimethoxy-phenyl)-methanone]
- antiproliferative activity [9]: hundreds of nanomolar range

Molecule: COc1cc(C(=O)c2csc(-c3ccc4[nH]ccc4c3)n2)cc(OC)c1OC [Compound 36, (2-(1H–Indol-5-yl)thiazol-4-yl)(3,4,5-trimethoxyphenyl)methanone]
- inhibition of tubulin polymerization as compared to vehicle [10]: 69%

Molecule: Biphenyl-3-yl(3,4,5-trimethoxyphenyl)sulfane [Compound 23]
- IC50 [1]: 2.4 ± 0.9 µM
- IC50 [2]: 1.6 ± 0.4 µM
- IC50 [3]: 2 ± 1.2 µM
- IC50 ([4]; SRB assay, 96 h treatment): > 10 µM
- IC50 ([5]; SRB assay, 96 h treatment): > 10 µM
- IC50 ([6]; SRB assay, 96 h treatment): 2.3 ± 0.2 µM
- IC50 ([7]; SRB assay, 96 h treatment): 2.3 ± 0.1 µM

Molecule: COc1cc(C(=O)c2csc(Nc3ccc(F)cc3)n2)cc(OC)c1OC.Cl [Compound 46c, (2-(p-Fluorophenylamino)thiazol-4-yl)(3,4,5-trimethoxyphenyl)-methanone Hydrochloride Salt]
- increased exposure (AUC) by the oral route as compared to 1 [11]: more than 4.3 fold

Molecule: (E)-2-Phenyl-4-(3,4,5-trimethoxystyryl)thiazole [Compound 21]
- IC50 [1]: 32.8 ± 13 µM
- IC50 [2]: > 100 µM
- IC50 [3]: 30.8 ± 12 µM
- IC50 ([4]; SRB assay, 96 h treatment): > 10 µM
- IC50 ([5]; SRB assay, 96 h treatment): > 10 µM
- IC50 ([6]; SRB assay, 96 h treatment): > 10 µM
- IC50 ([7]; SRB assay, 96 h treatment): > 10 µM
- antiproliferative activity [9]: lost activity

Molecule: 3-(3,4,5-Trimethoxyphenylsulfinyl)biphenyl [Compound 25]
- IC50 [1]: > 10 µM
- IC50 [2]: > 10 µM
- IC50 [3]: > 10 µM
- IC50 ([4]; SRB assay, 96 h treatment): > 10 µM
- IC50 ([5]; SRB assay, 96 h treatment): > 10 µM
- IC50 ([6]; SRB assay, 96 h treatment): > 10 µM
- IC50 ([7]; SRB assay, 96 h treatment): > 10 µM

Molecule: COc1cc(C(=O)c2csc(-c3ccccc3)n2)cc(OC)c1OC [Compound 1]
- IC50 ([5]; Homo sapiens, PC-3, 96 h): 0.021 ± 0.001 µM
- IC50 ([7]; Homo sapiens, PPC-1, 96 h): 0.043 ± 0.005 µM

Molecule: COc1cc(C(=O)c2cc(-c3ccccc3)n[nH]2)cc(OC)c1OC [Compound 9f, (3-Phenyl-1H–pyrazol-5-yl)(3,4,5-trimethoxyphenyl)methanone]
- antiproliferative activity [9]: hundreds of nanomolar range

Molecule: COc1cc(C(=O)c2csc(Nc3ccccc3)n2)cc(OC)c1OC [Compound 45a, (2-(Phenylamino)thiazol-4-yl)(3,4,5-trimethoxyphenyl)methanone]
- solubility compared with compound 1 ([8]; PBS): improved solubility
- activity relative to 47 [9]: over 20 fold
- IC50 [9]: 0.035 to 0.065 µM

Molecule: CNCc1ccc(-c2nc(C(=O)c3cc(OC)c(OC)c(OC)c3)cs2)cc1.Cl [Compound 40, (2-(4-((Methylamino)methyl)phenyl)thiazol-4-yl)(3,4,5-trimeth-oxyphenyl)methanone Hydrochloride]
- antiproliferative activity [9]: abrogated activity

Molecule: COc1cc(C(=O)c2cccc(-c3ccccc3)c2)cc(OC)c1OC [Compound 9a, Biphenyl-3-yl(3,4,5-trimethoxyphenyl)methanone]
- antiproliferative activity [9]: hundreds of nanomolar range

Molecule: COc1cc(C(=O)c2csc(Nc3ccc(C)cc3)n2)cc(OC)c1OC.Cl [Compound 46b, (2-(p-Tolylamino)thiazol-4-yl)(3,4,5-trimethoxyphenyl)methanone Hydrochloride Salt]
- activity relative to 47 [9]: over 20 fold
- IC50 [9]: 0.035 to 0.065 µM

Molecule: (Z)-2-Phenyl-4-(3,4,5-trimethoxystyryl)thiazole [Compound 20]
- IC50 [1]: 11 ± 2.8 µM
- IC50 [2]: 46.5 ± 23.3 µM
- IC50 [3]: 10.6 ± 5.8 µM
- IC50 ([4]; SRB assay, 96 h treatment): > 10 µM
- IC50 ([5]; SRB assay, 96 h treatment): > 10 µM
- IC50 ([6]; SRB assay, 96 h treatment): > 10 µM
- IC50 ([7]; SRB assay, 96 h treatment): > 10 µM
- antiproliferative activity [9]: lost activity

Molecule: COc1cc(C(=O)N2CCC(c3ccccc3)CC2)cc(OC)c1OC [Compound 9i, (4-Phenylpiperidin-1-yl)(3,4,5-trimethoxyphenyl)methanone]
- antiproliferative activity [9]: totally abolished activity

Molecule: N-(3,4,5-Trimethoxyphenyl)biphenyl-3-sulfinamide [Compound 26]
- IC50 [1]: > 10 µM
- IC50 [2]: > 10 µM
- IC50 [3]: > 10 µM
- IC50 ([4]; SRB assay, 96 h treatment): > 10 µM
- IC50 ([5]; SRB assay, 96 h treatment): > 10 µM
- IC50 ([6]; SRB assay, 96 h treatment): > 10 µM
- IC50 ([7]; SRB assay, 96 h treatment): > 10 µM

Molecule: COc1cc(/C(=N/O)c2csc(-c3ccccc3)n2)cc(OC)c1OC [Compound 13a, (Z)-(2-Phenylthiazol-4-yl)(3,4,5-trimethoxyphenyl)methanoneOxime]
- activity of syn-isomer relative to anti isomer 13b ([9]; 13a vs 13b): 10 fold
